Measured values from ChEMBL document CHEMBL4257470, “Rational design and characterization of a DNA/HDAC dual-targeting inhibitor containing nitrogen mustard and 2-aminobenzamide moieties” (Medchemcomm, 2018).
The source made the active and inactive calls. The rule behind the calls is not given here.

What was measured:
[1] = test system: A-375; assay: Induction of apoptosis in human A375 cells assessed as viable cells at 16 uM after 72 hrs by Alexa Fluor 488 Annexin/propidium iodide staining-based flow cytometric analysis (reference value: 86.07%); format: functional; settings: A-375, 72 h, read-out: Activity
[2] = test system: A-375; assay: Induction of apoptosis in human A375 cells assessed as viable cells at 8 uM after 72 hrs by Alexa Fluor 488 Annexin/propidium iodide staining-based flow cytometric analysis (reference value: 86.07%); format: functional; settings: A-375, 72 h, read-out: Activity
[3] = test system: A-375; assay: Induction of apoptosis in human A375 cells assessed as necrotic cells at 16 uM after 72 hrs by Alexa Fluor 488 Annexin/propidium iodide staining-based flow cytometric analysis (reference value: 1.64%); format: functional
[4] = test system: NCI-H1299; assay: Antiproliferative activity against human H1299 cells after 72 hrs CCK8 assay; format: functional, cell-based; settings: NCI-H1299, 72 h
[5] = Induction of DNA damage in human A375 cells assessed as phosphorylation of H2AX at Ser139 residues at 8 uM after 48 hrs relative to control; format: functional
Outline: (§1)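 A375 cells seeded 7000 per well, treated next day for 48 h. Whole-cell γH2AX (Ser139) immunoassay read by absorbance, normalised to cell number and expressed as percent of untreated control; mean ± SD, n = 3; t-test.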

[6] = test system: A-375; assay: Induction of apoptosis in human A375 cells assessed as late apoptotic cells at 8 uM after 72 hrs by Alexa Fluor 488 Annexin/propidium iodide staining-based flow cytometric analysis (reference value: 10.22%); format: functional
[7] = test system: A-375; assay: Cell cycle arrest in human A375 cells assessed as accumulation at G2/M phase at 8 uM after 72 hrs by propidium iodide/RNase staining based flow cytometric analysis relative to control; format: functional
Outline: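 A375 cells (1.6 × 10^5 per well) plated 12 h, then treated with compound or DMSO for 72 h. Cells fixed overnight in 70% ethanol in phosphate buffer at –20 °C, stained 30 min at room temperature with RNase:PI (1:9). DNA content read by flow cytometry.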

[8] = test system: A-375; assay: Induction of apoptosis in human A375 cells assessed as necrotic cells at 8 uM after 72 hrs by Alexa Fluor 488 Annexin/propidium iodide staining-based flow cytometric analysis (reference value: 1.64%); format: functional
[9] = test system: SMMC-7721; assay: Antiproliferative activity against human SMMC7721 cells after 72 hrs CCK8 assay; format: functional, cell-based; settings: SMMC-7721, 72 h
Outline: (§2)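 Cells grown in RPMI1640 with 10% FBS, 1% penicillin/streptomycin, 37 °C, 5% CO2; log-phase cells seeded 3000–4000 per well, dosed after 12 h with a concentration series or solvent control for 72 h. CCK-8 added for 1 h, absorbance at 450 nm; IC50 from percent growth versus untreated control; mean of three experiments.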

[10] = test system: NCI-H460; assay: Antiproliferative activity against human H460 cells after 72 hrs CCK8 assay; format: functional, cell-based; settings: NCI-H460, 72 h; outline: as §2
[11] = test system: A-375; assay: Induction of apoptosis in human A375 cells assessed as late apoptotic cells at 16 uM after 72 hrs by Alexa Fluor 488 Annexin/propidium iodide staining-based flow cytometric analysis (reference value: 10.22%); format: functional
[12] = test system: A-375; assay: Induction of apoptosis in human A375 cells assessed as viable cells at 2 uM after 72 hrs by Alexa Fluor 488 Annexin/propidium iodide staining-based flow cytometric analysis (reference value: 86.07%); format: functional; settings: A-375, 72 h, read-out: Activity
[13] = Induction of DNA damage in human A375 cells assessed as phosphorylation of H2AX at Ser139 residues at 16 uM after 48 hrs relative to control; format: functional; outline: as §1
[14] = test system: A-375; assay: Induction of apoptosis in human A375 cells assessed as early apoptotic cells at 8 uM after 72 hrs by Alexa Fluor 488 Annexin/propidium iodide staining-based flow cytometric analysis (reference value: 2.07%); format: functional
[15] = test system: A-375; assay: Induction of apoptosis in human A375 cells assessed as late apoptotic cells at 2 uM after 72 hrs by Alexa Fluor 488 Annexin/propidium iodide staining-based flow cytometric analysis (reference value: 10.22%); format: functional
[16] = test system: A-375; assay: Induction of apoptosis in human A375 cells assessed as early apoptotic cells at 2 uM after 72 hrs by Alexa Fluor 488 Annexin/propidium iodide staining-based flow cytometric analysis (reference value: 2.07%); format: functional
[17] = test system: A-375; assay: Induction of apoptosis in human A375 cells assessed as necrotic cells at 2 uM after 72 hrs by Alexa Fluor 488 Annexin/propidium iodide staining-based flow cytometric analysis (reference value: 1.64%); format: functional
[18] = test system: A-375; assay: Induction of apoptosis in human A375 cells assessed as early apoptotic cells at 16 uM after 72 hrs by Alexa Fluor 488 Annexin/propidium iodide staining-based flow cytometric analysis (reference value: 2.07%); format: functional
[19] = test system: A-375; assay: Induction of apoptosis in human A375 cells after 72 hrs by Alexa Fluor 488 Annexin/propidium iodide staining-based flow cytometric analysis; format: functional, cell-based
[20] = target: T1, Protein deacetylase HDAC6 (Homo sapiens, UniProt Q9UBN7); assay: Inhibition of recombinant human HDAC6 using FLUOR DE LYS SIRT1, deacetylase as substrate after 1 hr by fluorescence assay
T1 sequence (Q9UBN7 whole entry): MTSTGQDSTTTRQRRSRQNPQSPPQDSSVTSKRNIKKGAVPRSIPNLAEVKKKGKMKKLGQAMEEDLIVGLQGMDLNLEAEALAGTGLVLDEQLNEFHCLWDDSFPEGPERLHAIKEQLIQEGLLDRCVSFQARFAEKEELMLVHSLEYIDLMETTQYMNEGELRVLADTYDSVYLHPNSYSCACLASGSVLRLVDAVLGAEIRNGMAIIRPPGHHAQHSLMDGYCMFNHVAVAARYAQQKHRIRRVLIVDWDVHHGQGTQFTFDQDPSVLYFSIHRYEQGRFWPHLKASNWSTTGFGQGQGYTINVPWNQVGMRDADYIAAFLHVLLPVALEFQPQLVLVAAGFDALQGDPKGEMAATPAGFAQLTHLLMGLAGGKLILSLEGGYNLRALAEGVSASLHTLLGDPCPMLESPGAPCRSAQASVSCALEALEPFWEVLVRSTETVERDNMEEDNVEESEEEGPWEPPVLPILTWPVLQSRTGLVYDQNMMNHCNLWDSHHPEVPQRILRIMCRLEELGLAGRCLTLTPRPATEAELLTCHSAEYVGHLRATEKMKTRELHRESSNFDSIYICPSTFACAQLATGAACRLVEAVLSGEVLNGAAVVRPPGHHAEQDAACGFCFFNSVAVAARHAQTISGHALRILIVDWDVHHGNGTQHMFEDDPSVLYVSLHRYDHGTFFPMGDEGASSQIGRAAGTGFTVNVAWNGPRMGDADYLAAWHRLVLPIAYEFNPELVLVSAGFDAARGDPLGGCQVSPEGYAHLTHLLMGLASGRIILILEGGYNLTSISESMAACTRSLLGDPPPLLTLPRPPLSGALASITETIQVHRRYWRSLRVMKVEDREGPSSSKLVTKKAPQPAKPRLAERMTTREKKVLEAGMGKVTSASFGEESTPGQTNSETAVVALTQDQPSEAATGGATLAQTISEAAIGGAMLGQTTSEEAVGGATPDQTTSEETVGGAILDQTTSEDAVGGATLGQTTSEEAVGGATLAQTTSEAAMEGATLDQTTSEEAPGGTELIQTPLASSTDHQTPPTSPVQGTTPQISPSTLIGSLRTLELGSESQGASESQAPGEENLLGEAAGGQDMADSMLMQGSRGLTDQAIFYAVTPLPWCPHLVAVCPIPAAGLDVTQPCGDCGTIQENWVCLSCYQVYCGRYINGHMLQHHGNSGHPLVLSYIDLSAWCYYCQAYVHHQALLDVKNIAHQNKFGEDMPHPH
Outline: (§3)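 Each isoform kit run with the enzyme preincubated with a concentration series of inhibitor, and substrate added after 5 min equilibration at 37 °C. Reaction ran 1 h at 37 °C, was stopped with developer for 10 min at 25 °C, and fluorescence was read at ex 360/em 460 nm. Activity taken as percent of control; IC50 by regression of dose–inhibition data.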

[21] = target: T2, Histone deacetylase 8 (Homo sapiens, UniProt Q9BY41); assay: Inhibition of recombinant human HDAC8 using FLUOR DE LYS as substrate after 1 hr by fluorescence assay; outline: as §3
T2 sequence (Q9BY41 whole entry): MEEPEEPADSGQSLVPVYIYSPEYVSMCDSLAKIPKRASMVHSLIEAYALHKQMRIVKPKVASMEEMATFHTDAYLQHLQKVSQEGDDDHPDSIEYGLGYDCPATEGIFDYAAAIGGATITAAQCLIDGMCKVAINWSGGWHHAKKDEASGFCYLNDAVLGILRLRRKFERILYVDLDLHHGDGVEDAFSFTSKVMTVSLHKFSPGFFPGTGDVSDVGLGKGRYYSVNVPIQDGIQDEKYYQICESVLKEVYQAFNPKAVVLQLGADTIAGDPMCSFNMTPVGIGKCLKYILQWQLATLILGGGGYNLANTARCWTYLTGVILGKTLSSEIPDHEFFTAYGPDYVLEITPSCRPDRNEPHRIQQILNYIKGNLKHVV

[22] = test system: A549; assay: Antiproliferative activity against human A549 cells after 72 hrs CCK8 assay; format: functional, cell-based; settings: A549, 72 h
[23] = test system: A-375; assay: Anticlonogenic activity against human A375 cells after 7 days by crystal violet staining based assay; format: functional, cell-based
Outline: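 A375 cells seeded at 3000 per well, treated after 24 h with compound or DMSO; after 7 days colonies fixed in 3.7% formaldehyde and stained with 0.1% crystal violet.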

[24] = target: Histone deacetylase 3/NCoR1 (Homo sapiens, UniProt O15379); assay: Inhibition of recombinant human HDAC3/NCOR1 using FLUOR DE LYS SIRT1 deacetylase substrate after 1 hr by fluorescence assay; format: protein-complex assay; outline: as §3
[25] = target: Histone deacetylase (Homo sapiens) (UniProt Q13547+O15379+Q9UBN7+Q92769+Q9UQL6+Q8WUI4+Q9BY41+Q96DB2+P56524+Q9UKV0+Q969S8); assay: Inhibition of HDAC in human HeLa cell nuclear extracts at 0.1 to 10000 uM using FLUOR DE LYS-Green as substrate after 1 hr by fluorescence assay; format: protein assay
Outline: (§4)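 Enzyme preincubated with a concentration series of inhibitor; Fluor de Lys-Green substrate equilibrated at 37 °C for 5 min, then added to start the reaction. Incubated 1 h at 37 °C, stopped with developer for 10 min at 25 °C, fluorescence read at ex 360/em 460 nm. Activity taken as percent of control; IC50 by regression of dose–inhibition data.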

[26] = target: Histone deacetylase 1 (Homo sapiens, UniProt Q13547); assay: Inhibition of recombinant human HDAC1 using FLUOR DE LYS SIRT1 deacetylase substrate after 1 hr by fluorescence assay; outline: as §3
[27] = target: Histone deacetylase 2 (Homo sapiens, UniProt Q92769); assay: Inhibition of recombinant human HDAC2 using FLUOR DE LYS-Green as substrate after 1 hr by fluorescence assay; outline: as §4
[28] = test system: A-375; assay: Antiproliferative activity against human A375 cells after 72 hrs CCK8 assay; format: functional, cell-based; settings: A-375, 72 h
[29] = test system: HepG2; assay: Antiproliferative activity against human HepG2 cells after 72 hrs CCK8 assay; format: functional, cell-based; settings: HepG2, 72 h

Histone deacetylase 3/NCoR1, sequence (O15379 whole entry): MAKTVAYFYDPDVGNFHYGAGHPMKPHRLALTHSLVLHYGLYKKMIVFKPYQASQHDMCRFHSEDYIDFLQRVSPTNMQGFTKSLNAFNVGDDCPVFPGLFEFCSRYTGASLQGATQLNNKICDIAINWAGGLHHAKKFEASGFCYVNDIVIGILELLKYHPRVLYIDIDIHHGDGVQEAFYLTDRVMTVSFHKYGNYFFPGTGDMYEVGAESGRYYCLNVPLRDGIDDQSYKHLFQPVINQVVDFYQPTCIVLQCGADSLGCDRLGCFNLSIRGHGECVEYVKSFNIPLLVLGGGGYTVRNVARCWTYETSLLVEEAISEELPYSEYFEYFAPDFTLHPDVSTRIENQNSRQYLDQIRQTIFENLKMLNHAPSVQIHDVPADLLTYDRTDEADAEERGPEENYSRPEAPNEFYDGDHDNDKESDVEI
Histone deacetylase 3/NCoR1, sequence (O75376 whole entry, further chain): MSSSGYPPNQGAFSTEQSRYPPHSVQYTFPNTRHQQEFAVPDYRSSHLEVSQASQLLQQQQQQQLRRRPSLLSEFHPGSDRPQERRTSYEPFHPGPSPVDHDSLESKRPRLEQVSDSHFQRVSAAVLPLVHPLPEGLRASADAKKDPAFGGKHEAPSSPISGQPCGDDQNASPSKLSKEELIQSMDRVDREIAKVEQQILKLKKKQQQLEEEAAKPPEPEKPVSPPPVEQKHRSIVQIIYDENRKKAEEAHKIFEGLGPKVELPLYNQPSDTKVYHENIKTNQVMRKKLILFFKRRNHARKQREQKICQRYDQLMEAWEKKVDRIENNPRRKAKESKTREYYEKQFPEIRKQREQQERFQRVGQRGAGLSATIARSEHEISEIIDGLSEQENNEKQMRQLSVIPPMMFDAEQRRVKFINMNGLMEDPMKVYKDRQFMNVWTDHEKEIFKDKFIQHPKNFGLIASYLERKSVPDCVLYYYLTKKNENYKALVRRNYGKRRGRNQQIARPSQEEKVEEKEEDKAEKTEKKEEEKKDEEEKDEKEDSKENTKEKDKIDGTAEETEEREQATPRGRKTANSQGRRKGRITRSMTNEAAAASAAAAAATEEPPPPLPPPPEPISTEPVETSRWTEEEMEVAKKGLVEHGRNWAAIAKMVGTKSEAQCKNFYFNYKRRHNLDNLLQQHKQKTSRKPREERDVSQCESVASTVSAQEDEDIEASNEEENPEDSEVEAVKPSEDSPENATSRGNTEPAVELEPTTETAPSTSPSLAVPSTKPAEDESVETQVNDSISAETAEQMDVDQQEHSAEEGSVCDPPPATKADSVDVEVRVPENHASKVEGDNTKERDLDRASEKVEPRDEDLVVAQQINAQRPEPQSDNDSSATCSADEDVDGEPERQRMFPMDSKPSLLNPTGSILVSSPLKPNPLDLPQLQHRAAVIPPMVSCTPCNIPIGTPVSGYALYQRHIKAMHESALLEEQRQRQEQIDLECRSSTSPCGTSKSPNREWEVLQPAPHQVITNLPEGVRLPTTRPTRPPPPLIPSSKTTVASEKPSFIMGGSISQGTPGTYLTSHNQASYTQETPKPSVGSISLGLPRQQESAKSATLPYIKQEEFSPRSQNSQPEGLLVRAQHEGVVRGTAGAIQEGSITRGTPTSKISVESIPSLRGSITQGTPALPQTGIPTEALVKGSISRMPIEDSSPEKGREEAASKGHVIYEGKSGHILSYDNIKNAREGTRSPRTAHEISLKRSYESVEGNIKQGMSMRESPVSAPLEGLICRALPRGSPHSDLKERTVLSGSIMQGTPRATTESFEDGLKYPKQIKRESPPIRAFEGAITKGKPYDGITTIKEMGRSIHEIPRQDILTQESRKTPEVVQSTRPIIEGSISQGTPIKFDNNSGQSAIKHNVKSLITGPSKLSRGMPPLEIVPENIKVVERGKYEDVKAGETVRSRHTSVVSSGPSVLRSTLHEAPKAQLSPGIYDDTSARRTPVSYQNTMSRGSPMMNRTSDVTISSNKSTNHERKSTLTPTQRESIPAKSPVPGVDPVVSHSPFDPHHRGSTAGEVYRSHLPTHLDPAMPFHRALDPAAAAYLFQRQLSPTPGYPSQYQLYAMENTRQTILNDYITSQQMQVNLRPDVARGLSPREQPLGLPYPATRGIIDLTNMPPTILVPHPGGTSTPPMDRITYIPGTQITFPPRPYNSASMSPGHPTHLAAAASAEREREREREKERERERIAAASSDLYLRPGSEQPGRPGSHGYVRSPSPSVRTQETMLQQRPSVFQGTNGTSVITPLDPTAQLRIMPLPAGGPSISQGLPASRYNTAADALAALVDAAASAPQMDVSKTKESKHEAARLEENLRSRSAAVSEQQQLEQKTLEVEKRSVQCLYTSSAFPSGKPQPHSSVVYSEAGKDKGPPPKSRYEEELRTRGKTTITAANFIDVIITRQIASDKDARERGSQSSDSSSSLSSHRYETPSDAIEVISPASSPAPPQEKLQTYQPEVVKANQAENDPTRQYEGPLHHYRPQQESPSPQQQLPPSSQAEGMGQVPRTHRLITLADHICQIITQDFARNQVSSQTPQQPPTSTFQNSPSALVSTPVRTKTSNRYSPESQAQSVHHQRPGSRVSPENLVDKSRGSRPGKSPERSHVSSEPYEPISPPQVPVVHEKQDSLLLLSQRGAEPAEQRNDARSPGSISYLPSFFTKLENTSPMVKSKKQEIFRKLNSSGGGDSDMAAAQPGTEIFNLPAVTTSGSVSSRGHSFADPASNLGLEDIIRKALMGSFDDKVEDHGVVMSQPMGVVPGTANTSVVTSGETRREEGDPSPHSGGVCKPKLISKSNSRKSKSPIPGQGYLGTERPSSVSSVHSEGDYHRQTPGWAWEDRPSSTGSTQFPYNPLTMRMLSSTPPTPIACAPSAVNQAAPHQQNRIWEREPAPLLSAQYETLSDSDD
Histone deacetylase 1, sequence (Q13547 whole entry): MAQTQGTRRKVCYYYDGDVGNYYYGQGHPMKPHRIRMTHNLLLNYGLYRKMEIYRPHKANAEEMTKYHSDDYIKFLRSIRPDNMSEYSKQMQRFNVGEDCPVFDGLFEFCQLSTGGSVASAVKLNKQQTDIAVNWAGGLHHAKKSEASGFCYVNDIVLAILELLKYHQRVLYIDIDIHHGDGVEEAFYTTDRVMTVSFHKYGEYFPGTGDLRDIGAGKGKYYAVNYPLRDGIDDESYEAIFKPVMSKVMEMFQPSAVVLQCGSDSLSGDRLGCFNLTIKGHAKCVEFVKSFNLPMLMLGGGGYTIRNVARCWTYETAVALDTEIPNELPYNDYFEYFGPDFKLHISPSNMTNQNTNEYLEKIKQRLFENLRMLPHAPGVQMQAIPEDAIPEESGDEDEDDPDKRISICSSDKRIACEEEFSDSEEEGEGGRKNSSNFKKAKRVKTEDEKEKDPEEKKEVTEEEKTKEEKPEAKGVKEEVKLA
Histone deacetylase 2, sequence (Q92769 whole entry): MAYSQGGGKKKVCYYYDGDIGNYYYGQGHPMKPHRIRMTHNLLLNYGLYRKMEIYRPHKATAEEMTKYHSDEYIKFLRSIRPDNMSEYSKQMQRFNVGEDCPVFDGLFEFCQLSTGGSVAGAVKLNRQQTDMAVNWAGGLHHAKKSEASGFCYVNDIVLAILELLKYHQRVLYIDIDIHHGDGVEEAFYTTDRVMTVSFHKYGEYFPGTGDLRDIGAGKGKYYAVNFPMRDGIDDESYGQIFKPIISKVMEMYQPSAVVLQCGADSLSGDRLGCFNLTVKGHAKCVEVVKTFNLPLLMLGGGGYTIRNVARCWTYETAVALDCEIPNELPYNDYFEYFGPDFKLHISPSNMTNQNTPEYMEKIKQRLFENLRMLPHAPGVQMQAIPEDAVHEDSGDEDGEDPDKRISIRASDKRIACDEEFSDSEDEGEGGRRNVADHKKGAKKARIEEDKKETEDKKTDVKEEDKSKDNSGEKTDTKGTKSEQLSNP

SMILES | viability at 16 µM [1] [%] | viability at 8 µM [2] [%] | Activity [3] [%] | IC50 [4] [µM] | Activity [5] [%] | Activity [6] [%] | Activity [7] [%] | Activity [8] [%] | IC50 [9] [µM] | IC50 [10] [µM] | Activity [11] [%] | viability at 2 µM [12] [%] | Activity [13] [%] | Activity [14] [%] | Activity [15] [%] | Activity [16] [%] | Activity [17] [%] | Activity [18] [%] | other results
O=C(O)CCCc1ccc(N(CCCl)CCCl)cc1 [CHLORAMBUCIL] | 71.1 | 87.1 | 6.44 | 116 | 128.9 | 8.41 | 47.6 | 2.34 | 163 | 28.9 | 18.21 | 90.1 | 128.6 | 2.11 | 6.95 | 1.62 | 1.36 | 4.21 | 
Nc1ccccc1NC(=O)CCCc1ccc(N(CCCl)CCCl)cc1 | 35.2 | 38 | 3.78 | 5.5 | 159 | 42.54 | 79.2 | 12.05 | 4 | 3.1 | 48.69 | 79.8 | 213.3 | 7.39 | 11.63 | 5.76 | 2.77 | 12.31 | Activity [19]: Dose-dependent effect; IC50 [20]: > 160 µM; IC50 [21]: 75.2 µM; IC50 [22]: 6.2 µM; Activity [23]: Dose-dependent effect; IC50 [24]: 9.52 µM; inhibition [25]: Active; IC50 [26]: > 160 µM; IC50 [27]: 32.9 µM; IC50 [28]: 6.1 µM; IC50 [29]: 14.2 µM
CC(=O)Nc1ccc(C(=O)Nc2ccccc2N)cc1 [TACEDINALINE] | 36 | 70.4 | 1.01 |  | 104.5 | 9.09 | 10.8 | 0.71 | 16.9 | 9.7 | 26.71 | 78.4 | 118.8 | 19.04 | 11.03 | 9.54 | 1.04 | 36.31 | 
